≈ marks a conversion by molar mass, not a printed value. Calls of active or inactive are those of the source. No cut-off for these calls is given here.
Tests used:
Plasmodium falciparum [1] = assay: Antiplasmodial activity against Plasmodium falciparum W2 after 48 hrs; format: functional, organism-based; details: W2, 48 h
Plasmodium falciparum [2] = assay: Antiplasmodial activity against Plasmodium falciparum D6 clone after 48 hrs; format: functional, organism-based; details: D6, 48 h
L929 = assay: Cytotoxicity against mouse L929 cells after 5 days by MTT assay; format: cell-based; details: L929, 120 h
Method in brief: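 L929 mouse fibroblasts were exposed to serial compound dilutions, and metabolic activity was read by MTT after 5 days.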

[3] = Inhibition of respiration in bovine heart submitochondrial particles assessed as NADH oxidation; format: functional, Bos taurus
Plasmodium berghei [4] = assay: Antimalarial activity against Plasmodium berghei infected in mice (Mus musculus) at 100 mg/kg; format: functional
Plasmodium berghei [5] = assay: Antimalarial activity against Plasmodium berghei infected in mice (Mus musculus)

IC50 (Plasmodium falciparum [1]) [µg/mL]	IC50 (Plasmodium falciparum [2]) [µg/mL]	IC50 [3] [µg/mL]	Structure (SMILES)	IC50 (L929) [µg/mL]	Activity (Plasmodium berghei [4])	ED90 (Plasmodium berghei [5]) [mg/kg]
0.013 (≈ 0.0321 µM)	0.0004 (≈ 0.000989 µM)	1.1 (≈ 2.72 µM)	CC(C)=CCC/C(C)=C/CC/C(C)=C/Cc1c(C)n2c(=O)[nH]c3cccc(c1=O)c32 [AURACHIN E]	25 (≈ 61.8 µM)	inactive	
0.036 (≈ 0.0949 µM)	0.078 (≈ 0.206 µM)	0.014 (≈ 0.0369 µM)	CC(C)=CCC/C(C)=C/CC/C(C)=C/Cc1c(O)c(C)[n+]([O-])c2ccccc12 [AURACHIN B]	3.2 (≈ 8.43 µM)		
> 12	> 12	0.028 (≈ 0.0708 µM)	CC(C)=CCC/C(C)=C/CCC(C)(O)C1Cc2c(c(C)[n+]([O-])c3ccccc23)O1 (stereo not drawn) [AURACHIN A]	1.4 (≈ 3.54 µM)		
0.37 (≈ 1.02 µM)	0.25 (≈ 0.688 µM)	0.018 (≈ 0.0495 µM)	CC(C)=CCC/C(C)=C/CC/C(C)=C/Cc1c(C)[nH]c2ccccc2c1=O [AURACHIN D]	1.3 (≈ 3.58 µM)		
		> 8.1	CCN(CC)CCCC(C)Nc1ccnc2cc(Cl)ccc12 (stereo not drawn) [CHLOROQUINE]	14 (≈ 43.8 µM)		2.8

Structure (SMILES)	IC50 (Plasmodium falciparum [1]) [µg/mL]	IC50 (Plasmodium falciparum [2]) [µg/mL]	IC50 [3] [µg/mL]	IC50 (L929) [µg/mL]	Activity (Plasmodium berghei [4])	ED90 (Plasmodium berghei [5]) [mg/kg]
CC(C)=CCC/C(C)=C/CC/C(C)=C/Cc1c(C)n(O)c2ccccc2c1=O [AURACHIN C]	0.026 (≈ 0.0685 µM)	0.0009 (≈ 0.00237 µM)	0.016 (≈ 0.0422 µM)	1.8 (≈ 4.74 µM)		
C[C@@H]1CC[C@H]2[C@@H](C)C(=O)O[C@@H]3O[C@@]4(C)CC[C@@H]1[C@]32OO4 [ARTEMISININ]	0.00043 (≈ 0.00152 µM)	0.0011 (≈ 0.0039 µM)	> 8.1	> 40		
